Results gathered from unrelated publications.
Medium: Caco-2

| Compound | tested at | time | pH | Papp A→B [×10⁻⁶ cm/s] |
| --- | --- | --- | --- | --- |
| Cc1ccc(N(c2ccc(NC(=O)CN(C)c3ccccc3N3CCCC3=O)cc2)C(C)C)cc1 | – | – | – | 1.09 |
| C[C@H]1[C@H](NC(=O)/C(=N\OC(C)(C)C(=O)O)c2csc(N)n2)C(=O)N1S(=O)(=O)O | 5 µM | 2 h | – | 0.09 |
| CC(C)NCC(O)COc1cccc2ccccc12 (centres unmarked) | 10 µM | 2 h | – | 29.7 |
| CC(C)C(=O)OCc1cc2[nH]c(=S)n(Cc3cccnc3)c(=O)c2cc1Cl | 10 µM | 90 min | pH 7.4 | 1.4 |
| C[C@@H]1O[C@@H](OC[C@H]2O[C@@H](Oc3c(-c4ccc(O)c(O)c4)oc4cc(O)cc(O)c4c3=O)[C@H](O)[C@@H](O)[C@@H]2O)[C@H](O)[C@H](O)[C@H]1O | 100 µg/mL | – | – | 0.304 |
| O=c1c2cc(Cl)ccc2[nH]c(=S)n1Cc1ccc(-c2nnn[nH]2)nc1 | 10 µM | 90 min | pH 7.4 | < 0.51 |
| O=C(O)[C@H]1O[C@@H](Oc2cc3oc(-c4ccccc4)cc(=O)c3c(O)c2O)[C@H](O)[C@@H](O)[C@@H]1O | 100 µg/mL | 2 h | – | 10.8 |
| O=c1c(O[C@@H]2O[C@H](CO)[C@H](O)[C@H](O)[C@H]2O)c(-c2ccc(O)c(O)c2)oc2cc(O)cc(O)c12 | 50 µg/mL | – | – | 0.256 |
| Cc1ncc(Cl)cc1NCc1ccc(C(=O)N[C@@H](CC2CCCC2)C(=O)NC2CC2)s1 | 5 µM | 2 h | pH 7.4 | 0.22 |
| CNC(C)(C)COCC(=O)N1CCC[C@H](C(=O)NCc2nc(-c3ccc(C(F)(F)F)cc3)cs2)C1 | – | – | pH 7.4 | 0.19 |
| O=C(CCc1ccc(O)cc1)c1c(O)cc(O)cc1O[C@@H]1O[C@H](CO)[C@@H](O)[C@H](O)[C@H]1O | 100 µg/mL | 2 h | – | 2.94 |
| O=c1cc(-c2ccc(O)cc2)oc2c([C@@H]3O[C@H](CO)[C@@H](O)[C@H](O)[C@H]3O)c(O)cc(O)c12 | 50 µg/mL | – | – | 0.254 |
| CNS(=O)(=O)Cc1ccc2[nH]cc(CCN(C)C)c2c1 | 5 µM | 2 h | – | 0.36 |
| O=c1cc(-c2ccc(O)c(O)c2)oc2cc(O)cc(O)c12 | 100 µg/mL | 2 h | – | 7.1 |
| Nc1nc2c(ncn2COCCO)c(=O)[nH]1 | 5 µM | 2 h | – | 0.18 |
| O=C(NCc1nc(-c2ccc(C(F)(F)F)cc2)cs1)[C@H]1CCCN(C(=O)CO[C@H]2CCCNC2)C1 | – | – | pH 7.4 | 0.15 |
| N=C(N)NCCCNC(=O)[C@@H]1CCCCN1C(=O)[C@@H](CC1CCCCC1)NCC(=O)O | 5 µM | 2 h | – | 0.05 |
| COCC(=O)N1CCC[C@H](C(=O)NCc2nc(-c3ccccc3)cs2)C1 | – | – | pH 7.4 | 52 |

| Compound | tested at | time | pH | Papp A→B [×10⁻⁶ cm/s] |
| --- | --- | --- | --- | --- |
| Oc1cc(O)c2c(c1)O[C@H](c1ccc(O)c(O)c1)[C@H](O)C2 | 100 µg/mL | 2 h | – | 1.26 |
| C=CC(=O)NC1CCN(c2ncc3ncnc(Nc4ccc(Oc5ccc6c(c5)ncn6C)c(C)c4)c3n2)CC1 | – | – | – | ~6.8 |
| N#Cc1ccc(C[C@H](NC(=O)c2cc3cc(F)ccc3[nH]2)C(=O)N2CCc3ccccc32)cc1 | 100 µM | 2 h | – | 1.2 |
| COCC(=O)N1CCC[C@H](C(=O)NCc2nc(-c3ccc(C#N)cc3)cs2)C1 | – | – | pH 7.4 | 24 |
| COc1ccc(CCC(=O)c2c(O)cc(O[C@@H]3O[C@H](CO)[C@@H](O)[C@H](O)[C@H]3O[C@@H]3O[C@@H](C)[C@H](O)[C@@H](O)[C@H]3O)cc2O)cc1O | 100 µg/mL | 2 h | – | 17 |
| CN(C)CCc1c[nH]c2ccc(C[C@H]3COC(=O)N3)cc12 | 5 µM | 2 h | – | 0.56 |
| C[C@@H]1O[C@@H](O[C@H]2[C@H](Oc3cc(O)c4c(c3)O[C@H](c3ccc(O)cc3)CC4=O)O[C@H](CO)[C@@H](O)[C@@H]2O)[C@H](O)[C@H](O)[C@H]1O | 100 µg/mL | 2 h | – | 21 |
| O=c1c2cc(Cl)ccc2[nH]c(=S)n1Cc1cccnc1 | 10 µM | 90 min | pH 7.4 | 17.7 |
| O=c1cc(-c2ccccc2)oc2cc(O)c(O)c(O)c12 | 100 µg/mL | 2 h | – | 9.23 |
| CCOC(=O)[C@H](CCc1ccccc1)N[C@@H](C)C(=O)N1CCC[C@H]1C(=O)O | 5 µM | 2 h | – | 0.13 |
| N#Cc1ccc(C[C@H](Nc2nnc(-c3ccc(F)cc3)o2)C(=O)N2CCc3ccccc32)cc1 | 100 µM | 2 h | – | 62.9 |
| Cc1c[nH]c2ncnc(N3C=C(C(=O)N4CCC[C@@H](N)C4)SCC3)c12 | 10 µM | – | pH 6.5 | < 0.3 |
| CCONC(=O)N1CCC[C@H](C(=O)NCc2nc(-c3ccc(C#N)cc3)cs2)C1 | – | – | pH 7.4 | 6.5 |
| CC(=O)OCc1cc2[nH]c(=S)n(Cc3cccnc3)c(=O)c2cc1Cl | 10 µM | 90 min | pH 7.4 | 0.6 |
| N#Cc1ccc(C[C@H](Nc2ncc(-c3ccc(F)cc3)o2)C(=O)N2CCc3ccccc32)cc1 | 100 µM | 2 h | – | 10.6 |
| O=C(NCc1nc(-c2ccc(C(F)(F)F)cc2)cs1)[C@H]1CCCN(C(=O)COCCN2CCCCC2)C1 | – | – | pH 7.4 | 3.9 |
| COc1ccc(-c2coc3cc(O)cc(O)c3c2=O)cc1 | 100 µg/mL | 2 h | – | 20.4 |
